Screening results deposited in PubChem BioAssay by several laboratories.
Compounds with a hit are over-represented: about 4.8% of the library has one in this group of screens.
UPR XBP1 act: activators of adaptive XBP1 UPR arm, primary screen, cell-based, CHO-XBP1 luciferase reporter, luminescence, uHTS. activation, % at 20 µM. IRE1-XBP1 UPR activation; percent of tunicamycin response, DMSO as zero. actives 0.33% (n = 330,000). AID 463104, 2010;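 active = versus positive control, 20 µM dose yields 30% or more activation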;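 note: 100% = tunicamycin at 10 µg/mL and 0% = DMSO only wells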
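assay system = CHO-XBP1 luciferase reporter cells | amount = 1000 cells/well | buffer or medium = F12 plus 10% FBS | compound dosing = single point, 20 µM final compound, 1% DMSO | incubation = 16-18 h cell attachment at 37 °C, then 6 h compound exposure | detection = Steady-Glo luminescence read | controls = tunicamycin 10 µg/mL and vehicle-only wells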
CSC inhib: cancer stem cell viability inhibitors, primary screen, luminescence | actives 1.1% (n = 300,000) | inhibition, % at 7.5 µM | cancer stem cell-like cells viability; in the data active = inhibition above about 75%; tested in HMLE shEcad cells
CHOP UPR activ: activators of apoptotic CHOP UPR arm, primary screen, cell-based, CHO-CHOP luciferase reporter, luminescence, uHTS; UPR activation; percent of tunicamycin response over DMSO baseline; activation, % at 10 µM; actives 0.34% (n = 330,000); AID 449763, 2010;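 active = at 10 µM dose, activation of 40% or more, normalized to positive control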;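 note: 100% = tunicamycin at 10 µg/mL and 0% = DMSO alone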
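measured by = luciferase luminescence | assay system = CHO-CHOP cells, stable luciferase reporter of PERK-eIF2a-CHOP signalling | amount = 500 reporter cells seeded per well | timing = 6 h compound exposure at 37 °C after overnight seeding | controls = positive tunicamycin 10 µg/mL, negative DMSO alone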
SKKanGAS inh: S. pyogenes SKKanGAS growth inhibitors in kanamycin, primary screen, streptokinase expression inhibitor project, SKKanGAS strain, BacTiter-Glo luminescence. actives 1.3% (n = 300,000). inhibition, % at 7.5 µM. 6 h;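 active = mean replicate score, as percent of positive control median, at least 50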;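 note: strain carries kanamycin resistance gene driven by streptokinase promoter and grows in 40 µg/ml kanamycin; loss of luminescence reflects streptokinase promoter inhibition or plain growth inhibition; 0% = median of DMSO wells and 100% = positive control at its reference dose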
Beta cell apopt: inhibitors of cytokine-induced beta cell apoptosis, primary screen, luminescence; INS-1E cytokine-induced death, ATP luminescence, 48 h; percent of positive-control rescue, neutral wells zero; protection from apoptosis, % (concentration not given with the values); actives 0.8% (n = 300,000); AID 435005, 2010;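 active = Every replicate reaches about 75%, or at least half do and their mean reaches it too, limit read from the data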;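 note: 0% = cytokine-treated negative control wells and 100% = positive control rescue; higher means more ATP so stronger rescue from cytokine killing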
Mdm2-MdmX inh: inhibitors of human Mdm2-MdmX association, primary screen, cell-based, luminescence, split luciferase, SaOS-2, uHTS; Protein Mdm4 (Homo sapiens) + E3 ubiquitin-protein ligase Mdm2 (Homo sapiens), …; actives 3% (n = 330,000); inhibition, % at 8 µM; SaOS-2 split-luciferase Mdm2/MdmX complementation;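 active = inhibition of at least 50% at 8 µM in the primary screen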
Target sequence (O15151 whole entry, looked up): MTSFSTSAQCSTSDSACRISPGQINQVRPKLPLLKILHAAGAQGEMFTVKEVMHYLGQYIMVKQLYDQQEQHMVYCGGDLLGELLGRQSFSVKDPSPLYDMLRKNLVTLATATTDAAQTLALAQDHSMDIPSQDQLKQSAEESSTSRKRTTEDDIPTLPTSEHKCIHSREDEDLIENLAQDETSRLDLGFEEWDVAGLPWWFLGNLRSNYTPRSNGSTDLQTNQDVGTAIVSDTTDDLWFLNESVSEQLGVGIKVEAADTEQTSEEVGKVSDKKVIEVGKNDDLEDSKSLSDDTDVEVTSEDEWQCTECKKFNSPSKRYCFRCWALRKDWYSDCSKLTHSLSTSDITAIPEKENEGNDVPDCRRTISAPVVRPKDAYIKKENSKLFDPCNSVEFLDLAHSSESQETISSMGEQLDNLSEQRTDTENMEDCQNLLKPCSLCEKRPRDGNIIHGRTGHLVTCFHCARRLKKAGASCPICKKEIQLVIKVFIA
Target sequence (Q00987 whole entry, looked up): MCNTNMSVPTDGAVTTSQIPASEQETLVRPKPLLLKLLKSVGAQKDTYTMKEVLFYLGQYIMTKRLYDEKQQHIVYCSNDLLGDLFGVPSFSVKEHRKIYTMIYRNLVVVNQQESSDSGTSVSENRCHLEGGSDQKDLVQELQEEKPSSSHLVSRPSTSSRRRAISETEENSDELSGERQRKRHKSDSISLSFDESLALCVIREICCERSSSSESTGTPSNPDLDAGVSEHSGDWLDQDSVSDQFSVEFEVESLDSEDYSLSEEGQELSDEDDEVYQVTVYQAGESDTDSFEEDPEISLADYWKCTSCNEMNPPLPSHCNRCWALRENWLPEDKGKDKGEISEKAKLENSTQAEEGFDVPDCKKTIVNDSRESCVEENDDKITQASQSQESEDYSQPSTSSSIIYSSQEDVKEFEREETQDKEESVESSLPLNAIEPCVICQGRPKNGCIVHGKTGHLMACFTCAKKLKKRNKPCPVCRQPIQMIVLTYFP
Mdm2-MdmX conf: Mdm2-MdmX complex disruptors, retested hits, confirmation, luminescence, single concentration | inhibition, % at 8 µM | shares compounds with Mdm2-MdmX inh | Mdm2-MdmX binding, luminescent assay | actives 55% (n = 10,000) | AID 489028, 2010; in the data active = inhibition above about 40%
FLuc counter: full-length luciferase signal inhibition, confirmation, counter-screen for Mdm2/MdmX interaction inhibitor project, cell-based, single concentration, SaOS-2. actives 77% (n = 6,200). SaOS-2 full-length luciferase counterscreen, luminescence. inhibition, % at 8 µM. shares compounds with Mdm2-MdmX inh;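 active = mean inhibition at 8 µM reaching about 37%, which flags the compound as non-specific, limit read from the data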;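 note: p53-null SaOS-2 cells with luciferase driven by a doxycycline-inducible promoter; compound on cells about two nights before reading with doxycycline added after day one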
* hit, by the source's call; · = not tested or not shown.

SMILES | UPR XBP1 act | CSC inhib | CHOP UPR activ | SKKanGAS inh | Beta cell apopt | Mdm2-MdmX inh | Mdm2-MdmX conf | FLuc counter
COc1cc2c(cc1NC(=O)c1cc(-c3ccncc3)nc3ccc(C)cc13)oc1ccccc12 | 2 | 37 | 1 | -3 | 50 | 51* | 9 | ·
CC(=O)Nc1ccc(NC(=O)CN(c2ccc(C34CC5CC(CC(C5)C3)C4)cc2)S(C)(=O)=O)cc1 | 2 | 10 | 6 | -4 | 13 | 56* | 29 | ·
CCc1ccc(C(=O)Cn2ncc(Cl)c(Cl)c2=O)cc1 | 0 | -6 | 37 | -15 | -11 | 96* | 88* | 51*
Cc1ccccc1OCC(=O)N/N=C/c1cc2ccccc2nc1Cl | 2 | 6 | 0 | 16 | -7 | 16 | · | ·
Cc1oc(-c2cccc(Cl)c2)nc1CN1CCC(C(=O)NC2CC2)CC1 | 2 | -9 | -1 | -3 | -8 | -8 | · | ·
COc1ccccc1CCNC(=O)CSc1nc(-c2ccco2)cc(C(F)(F)F)n1 | -2 | 7 | 0 | -4 | · | 76* | 43* | 83*
CC1(C)Cc2c(c(N3CCCC3)nc3sc4c(N5CCNCC5)ncnc4c23)CO1 | 9 | 10 | 4 | 9 | · | 58* | 5 | ·
COc1ccccc1N1CCN(C(=O)c2oc3ccc(Br)cc3c2C)CC1 | 0 | 57 | -1 | 18 | 3 | 57* | 58* | 54*
COc1cc(C(=O)Nc2ccc(Oc3ncnc4sc(-c5ccccc5)cc34)cc2)cc(OC)c1OC | 2 | · | 2 | 33 | 4 | 53* | 28 | ·
CCCCn1c(N)c(N(C)C(=O)c2cc3c(F)cccc3s2)c(=O)[nH]c1=O | -2 | -22 | 0 | · | 0 | 19 | · | ·
Cc1cc(C(=O)NCC(C)(C)N2CCOCC2)c(C)o1 | 1 | -3 | -1 | 0 | 2 | -26 | · | ·
CC1(C)C2CC[C@]3(C)C(CC=C4[C@@H]5C[C@@](C)(CO)[C@@H](O)C[C@]5(C(=O)O)CC[C@]43C)[C@@]2(C)CC[C@@H]1O (stereo partly drawn) | -2 | -13 | 1 | 5 | -4 | -6 | · | ·
O=C(N/N=C1\CC(c2ccccc2)Oc2ccccc21)c1ccc(O)cc1 (stereo not drawn) | 4 | 12 | 2 | 33 | -2 | -9 | · | ·
Cc1cc(C(=O)NC2CCCc3c2cnn3-c2ccc(C)c(C)c2)nc(C)n1 (stereo not drawn) | -5 | 26 | 0 | 17 | -14 | 4 | · | ·
CCS(=O)(=O)N1CCN(Cc2c[nH]c3ccccc23)CC1 | -3 | -3 | 0 | 0 | -6 | 13 | · | ·
CCCCN(C(=O)c1cc2c(s1)CCC2)c1c(N)n(CCC)c(=O)[nH]c1=O | 0 | · | -1 | · | · | 2 | · | ·
CCCCCCCNC(=O)C1(CC2CC(c3ccc(Cl)cc3)=NO2)CCN(C(=O)OC(C)(C)C)CC1 (stereo not drawn) | 2 | 12 | -1 | 18 | -3 | 0 | · | ·
COc1cccc(CC(NC(C)=O)C(=O)NC2CCN(C(=O)c3ccncc3)CC2)c1OC (stereo not drawn) | -5 | · | 3 | 2 | · | 18 | · | ·
O=C(COc1ccccc1)N/N=C/c1ccc([N+](=O)[O-])o1 | 8 | 2 | 10 | 20 | 10 | 23 | · | ·
